The record followed here is ChEMBL document CHEMBL4196195, “( R)- N-(1-Methyl-2-hydroxyethyl)-13-( S)-methyl-arachidonamide (AMG315): A Novel Chiral Potent Endocannabinoid Ligand with Stability to Metabolizing Enzymes” (J Med Chem, 2018).

The term pEC50 denotes the negative decadic logarithm of the EC50, by convention in mol/L. The pKi is the Ki on a negative log10 scale, so that one unit is a factor of ten. A low value points to a large Ki. Broadly, the Emax is the maximal effect, on the per cent scale that the assay sets.

Data set [1] deals with Mus musculus. The data set can be described thus: Antiallodynic activity in CD1 mouse model of CFA-induced inflammatory pain assessed as increase in CFA-reduced mechanical paw withdrawal threshold at 5 mg/kg, ip measured at 60 mins post injection. The class given is functional, organism-based. Put shortly:
(§1)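 Adult male mice (39 ± 10 g), wild-type CD1 or CB1 KO on CD1 background, single housed. CFA:saline 1:1 (20 μL) injected intraplantar into right hind paw; 48 h allowed before dosing. Drug given ip in 5 mL/kg, vehicle group included. Electronic von Frey (90 g probe) after ≥30 min habituation, read in duplicate per paw, at baseline, 48 h post-CFA and 10, 30, 60, 120 min post-dose. Two-way mixed ANOVA with Bonferroni post hoc tests.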

Data set [2] addresses T1, ABHD6 (monoacylglycerol lipase ABHD6) (Homo sapiens, UniProt Q9BV23).
T1 sequence (Q9BV23 whole entry): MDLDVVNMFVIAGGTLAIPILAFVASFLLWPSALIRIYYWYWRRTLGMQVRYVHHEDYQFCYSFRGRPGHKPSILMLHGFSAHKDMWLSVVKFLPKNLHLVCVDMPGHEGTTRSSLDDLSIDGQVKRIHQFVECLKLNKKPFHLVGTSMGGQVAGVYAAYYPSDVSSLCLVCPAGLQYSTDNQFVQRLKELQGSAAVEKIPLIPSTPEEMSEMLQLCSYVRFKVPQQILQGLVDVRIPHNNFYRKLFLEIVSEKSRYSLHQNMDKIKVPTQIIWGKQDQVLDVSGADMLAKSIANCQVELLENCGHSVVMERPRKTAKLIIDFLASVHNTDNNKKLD
The data set can be described thus: Stability assessed as human ABHD6-mediated compound hydrolysis by HPLC analysis. The class given is ADME. To be noted: read-out: Stability. Put shortly: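 Human MGL or ABHD6 expressed in E. coli BL21(DE3); cell lysate in 150 mM NaCl, 50 mM Tris, 1% Triton X-100, pH 8.0. Lysate (0.5 µg total protein) incubated at 37 °C with compound or 2-AG reference for 30 min. Samples at 0–30 min quenched in acetonitrile. Analysed by C18 reversed-phase HPLC with UV at 204 nm against external standards.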

Data set [3] concerns the target T2, Cannabinoid receptor 1 (Rattus norvegicus, UniProt P20272). The data set can be described thus: Agonist activity at rat CB1 receptor expressed in HEK293 cells assessed as inhibition of forskolin-induced cAMP accumulation incubated for 30 mins. The class given is functional, cell-based. To be noted: read-out: EC50. Put shortly: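 HEK293 cells stably expressing rCB1, harvested with nonenzymatic dissociation reagent, washed in HBSS, 1000–1500 cells/well. Test compound at various concentrations with forskolin (2 μM final) in stimulation buffer, 30 min at room temperature. cAMP read by TR-FRET (Eu-cAMP tracer plus ULight anti-cAMP, 60 min room temperature). Forskolin-stimulated cAMP set to 100%. EC50 from nonlinear regression; two independent experiments in triplicate.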
In general terms: cAMP levels reflect the balance of adenylyl cyclase and phosphodiesterase activity.

The subject of data set [4] is Mus musculus. The data set can be described thus: Antiallodynic activity in CD1 mouse model of CFA-induced inflammatory pain assessed as increase in CFA-reduced mechanical paw withdrawal threshold at 5 mg/kg, ip measured at 120 mins post injection. The class given is functional, organism-based. Put shortly:
as §1

Data set [5] deals with Mus musculus. The data set can be described thus: Effect on mechanical paw withdrawal threshold of contralateral paw in CB1 receptor knockout CD1 mouse model of CFA-induced inflammatory pain at 5 mg/kg, ip measured at 10 to 120 mins post injection. The class given is ADME, organism-based. The note with it: in vivo. Put shortly:
(§2)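 Wild-type CD1 or CB1 KO (CD1 background) adult male mice. Unilateral intraplantar CFA:saline 1:1 (20 μL) into right hind paw, 48 h before ip dosing (5 mL/kg); vehicle controls. Threshold of the uninjected contralateral paw measured by electronic von Frey (90 g probe), duplicate readings averaged, at 10, 30, 60, 120 min post-dose. Two-way mixed ANOVA.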

For data set [6], the target named is T3, Prostaglandin G/H synthase 2 (Mus musculus, UniProt Q05769).
T3 sequence (Q05769 whole entry): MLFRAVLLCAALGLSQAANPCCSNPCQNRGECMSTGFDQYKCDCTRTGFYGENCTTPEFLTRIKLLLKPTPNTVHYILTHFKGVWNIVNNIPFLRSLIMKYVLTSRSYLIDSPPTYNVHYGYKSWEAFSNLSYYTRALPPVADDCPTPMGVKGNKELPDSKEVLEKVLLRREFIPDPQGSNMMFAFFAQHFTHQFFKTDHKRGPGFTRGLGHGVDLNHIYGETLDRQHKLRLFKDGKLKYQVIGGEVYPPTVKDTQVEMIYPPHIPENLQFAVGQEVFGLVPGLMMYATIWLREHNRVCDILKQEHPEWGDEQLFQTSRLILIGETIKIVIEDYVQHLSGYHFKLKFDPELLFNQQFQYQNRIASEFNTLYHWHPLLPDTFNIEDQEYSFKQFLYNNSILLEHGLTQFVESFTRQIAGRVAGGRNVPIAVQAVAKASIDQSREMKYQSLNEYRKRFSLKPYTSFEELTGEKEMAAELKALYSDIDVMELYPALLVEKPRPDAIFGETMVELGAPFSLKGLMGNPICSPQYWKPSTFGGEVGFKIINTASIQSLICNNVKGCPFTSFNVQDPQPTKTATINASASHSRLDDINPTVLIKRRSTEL
The data set can be described thus: Stability assessed as mouse COX2-mediated compound oxidation by measuring oxygen consumption by polarographic assay. The class given is ADME.

In data set [7] the target is T2, Cannabinoid receptor 1. The data set can be described thus: Displacement of [3H]CP-55,940 from CB1 receptor in rat brain membranes in absence of FAAH inhibitor PMSF by radioligand binding assay. The class given is cell membranes, Membrane. For orientation: Loss of bound radioactivity is the signal in a displacement assay; it reports binding, not function.
The target in data set [8] is Cannabinoid receptor 1 (Rattus norvegicus) (UniProt P20272). The data set can be described thus: Agonist activity at rat CB1 receptor expressed in HEK293 cells assessed as inhibition of forskolin-induced cAMP accumulation incubated for 30 mins relative to 500 nM CP-55,940. The class given is functional, cell-based.
Chain of Cannabinoid receptor 1 (Rattus norvegicus) (P20272 whole entry): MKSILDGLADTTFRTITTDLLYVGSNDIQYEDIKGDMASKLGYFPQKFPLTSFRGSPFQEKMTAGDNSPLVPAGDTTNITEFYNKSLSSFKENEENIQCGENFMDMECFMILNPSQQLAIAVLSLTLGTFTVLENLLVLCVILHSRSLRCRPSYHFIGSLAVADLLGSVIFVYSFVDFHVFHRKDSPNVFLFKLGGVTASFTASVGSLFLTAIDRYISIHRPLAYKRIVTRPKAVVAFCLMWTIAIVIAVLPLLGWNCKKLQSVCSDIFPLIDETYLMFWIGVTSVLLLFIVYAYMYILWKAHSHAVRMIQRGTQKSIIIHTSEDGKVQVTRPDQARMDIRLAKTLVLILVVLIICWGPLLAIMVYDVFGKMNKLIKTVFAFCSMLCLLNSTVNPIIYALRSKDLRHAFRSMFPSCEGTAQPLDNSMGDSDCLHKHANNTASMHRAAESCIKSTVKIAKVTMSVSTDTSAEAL
Data set [9] relates to Mus musculus. The data set can be described thus: Antiallodynic activity in CB1 receptor knockout CD1 mouse model of CFA-induced inflammatory pain assessed as increase in CFA-reduced mechanical paw withdrawal threshold at 5 mg/kg, ip measured at 10 to 120 mins post injection. The class given is functional, organism-based. Put shortly:
as §1

The test system of data set [10] is Mus musculus. The data set can be described thus: Effect on mechanical paw withdrawal threshold of contralateral paw in CD1 mouse model of CFA-induced inflammatory pain at 5 mg/kg, ip measured at 10 to 120 mins post injection. The class given is ADME, organism-based. To be noted: in vivo. An outline of the steps:
as §2

The test system of data set [11] is Mus musculus. The data set can be described thus: Antiallodynic activity in CD1 mouse model of CFA-induced inflammatory pain assessed as increase in CFA-reduced mechanical paw withdrawal threshold at 5 mg/kg, ip measured at 10 mins post injection. The class given is functional, organism-based. Put shortly: as §1
Data set [12] relates to Mus musculus. The data set can be described thus: Antiallodynic activity in CD1 mouse model of CFA-induced inflammatory pain assessed as increase in CFA-reduced mechanical paw withdrawal threshold at 5 mg/kg, ip measured up to 30 mins post injection. The class given is functional, organism-based. Put shortly: as §1

pEC50, pKi: −log10 of the molar value. The source made the active and inactive calls.

T2 sequence (P20272 whole entry): as above

Take `CCCCC/C=C\[C@H](C)/C=C\C/C=C\C/C=C\CCCC(=O)N[C@H](C)CO`: the result in the data set on Mus musculus [1], with Mus musculus [11] and in the data set on Mus musculus [12] was Active. The half-life in data set [2] was determined as 30 min. Besides, the negative-log EC50 (pEC50) on Cannabinoid receptor 1 [3] is 9.22. The outcome in the data set with Mus musculus [4] and in the data set with Mus musculus [9] was inactive. Further, the Activity entry with Mus musculus [5] and in the data set on Mus musculus [10] was “Non-Toxic” throughout. The Stability entry in data set [6] was “Stable”. In addition, the pKi on Cannabinoid receptor 1 [7] is 8.11. The Emax in data set [8] is 76%.
